In publication PMC10089208 (Proceedings of the National Academy of Sciences of the …, 2023):
Bridge positions count the residues as written; N and C are the ends. Peptide text beside a SMILES is read from it.

Columns and labels:
LRP6E1E2 = experiment: ELISA competition assay of Wnt.cys peptides with Fab YW210 for LRP6E1E2; format: binding, human; conditions: LRP6E1E2 constant at 3x EC50, serial dilution of YW210
[1] = system: Wnt1-mediated β-catenin signaling; experiment: TOPbrite dual-luciferase reporter assay, inhibition of Wnt1-mediated signaling; format: cell-based, human; conditions: HEK293 TOPbrite cells transfected with Wnt1; treatment 6 h before measurement
Procedure, shortened: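 Wnt1 construct was transfected with FuGENE HD into TOPbrite/Renilla HEK293 cells (DMEM/F12, 10% FBS, hygromycin, 37 °C), seeded 24 h earlier, then incubated 24–48 h. Linker peptides or LRP6 Fabs were added 6 h before reading. Dual-Glo firefly/Renilla luminescence ratio was calculated, in some instances normalized to nontreated controls.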

Reck = experiment: ELISA binding of linker peptides to Reck; conditions: immobilised biotinylated peptide
Procedure, shortened: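 Neutravidin-coated (5 μg/mL) plates blocked with 0.5% BSA/PBS for 2 h at room temperature, then loaded with 1 μg biotinylated linker peptide per well. Serial dilutions of His-tagged Reck in PBS/0.5% BSA/0.05% Tween 20 were incubated for 45 min at room temperature. After washing, bound protein was detected with HRP anti-His (1:5,000, 45 min) and TMB, reading absorbance at 450 nm.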

[2] = biological target: hLRP6_(E1E2) (residues 20 to 631), C-terminal hexahistidine-tag, for ELISA (human, UniProt O75581); experiment: ELISA
Chain of hLRP6_(E1E2) (residues 20 to 631), C-terminal hexahistidine-tag, for ELISA (O75581 20-631): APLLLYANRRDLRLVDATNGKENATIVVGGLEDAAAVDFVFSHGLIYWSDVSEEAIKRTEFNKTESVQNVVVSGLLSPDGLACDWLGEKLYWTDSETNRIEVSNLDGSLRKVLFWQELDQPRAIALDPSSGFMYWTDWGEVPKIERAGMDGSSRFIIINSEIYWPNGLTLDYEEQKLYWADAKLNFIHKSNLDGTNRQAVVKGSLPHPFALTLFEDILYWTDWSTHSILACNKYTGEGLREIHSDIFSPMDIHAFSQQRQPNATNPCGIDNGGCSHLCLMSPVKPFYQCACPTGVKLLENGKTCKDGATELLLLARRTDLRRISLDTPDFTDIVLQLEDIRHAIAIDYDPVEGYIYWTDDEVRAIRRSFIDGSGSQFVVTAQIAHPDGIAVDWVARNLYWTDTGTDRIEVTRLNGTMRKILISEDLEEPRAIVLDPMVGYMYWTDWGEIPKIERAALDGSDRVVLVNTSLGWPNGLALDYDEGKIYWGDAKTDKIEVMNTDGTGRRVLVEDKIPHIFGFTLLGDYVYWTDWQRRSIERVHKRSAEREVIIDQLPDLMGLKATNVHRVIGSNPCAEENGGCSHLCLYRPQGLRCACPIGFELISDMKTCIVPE

[3] = system: HEK293 TOPbrite reporter cells, β-catenin signaling; format: cell-based, human; conditions: transfection of 0 to 25 ng construct, 24 to 48 h; normalized to empty vector
Procedure, shortened: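 HEK293 cells carried a stable firefly TOPbrite Wnt reporter plus pRL-SV40 Renilla and were kept in DMEM/F12 (50:50) with 10% FBS, GlutaMAX and 40 μg/mL hygromycin at 37 °C, 5% CO2. Cells were seeded at 20,000–40,000 per well, grown 24 h, then transfected with 0–25 ng Wnt or chimera construct using FuGENE HD. After 24–48 h, Dual-Glo firefly/Renilla ratio was normalized to empty vector.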

[4] = system: HEK293 luciferase reporter cells, phospho-LRP6 and active β-catenin; format: cell-based, human; conditions: overexpression, 250 ng DNA, 24 h, Western blot

| Molecule | competition of Fab YW210 with the peptide for LRP6E1E2 binding (LRP6E1E2) | inhibition of Wnt1-mediated β-catenin signaling [1] | also measured |
| --- | --- | --- | --- |
| CC(C)C[C@@H]1NC(=O)[C@H](CCC(=O)O)NC(=O)[C@H](C)NC(=O)[C@H](CCCNC(=N)N)NC(=O)[C@H](CO)NC(=O)[C@H](C)NC(=O)[C@H](CCCNC(=N)N)NC(=O)[C@H](CC(N)=O)NC(=O)[C@H](CO)NC(=O)CNC(=O)[C@H](CCCNC(=N)N)NC(=O)[C@H](CC(N)=O)NC(=O)CNC(=O)[C@H](Cc2ccc(O)cc2)NC(=O)[C@H](CC(C)C)NC(=O)[C@H](C(C)C)NC(=O)[C@H](CCCNC(=N)N)NC(=O)[C@H](CO)NC(=O)[C@@H](NC(=O)CN)CSSC[C@@H](C(=O)N[C@H](C(=O)O)C(C)C)NC(=O)[C@H](CC(=O)O)NC(=O)[C@H](Cc2c[nH]cn2)NC(=O)[C@@H]2CCCN2C(=O)[C@H](CO)NC(=O)[C@@H]2CCCN2C(=O)[C@@H]2CCCN2C(=O)[C@H](CCCCN)NC(=O)[C@H](Cc2c[nH]cn2)NC(=O)[C@H](C)NC(=O)[C@@H]2CCCN2C(=O)[C@H](CC(=O)O)NC(=O)[C@H](CCC(=O)O)NC(=O)[C@@H]2CCCN2C(=O)[C@H](CCC(=O)O)NC(=O)[C@H](CC(C)C)NC(=O)[C@H](CCCNC(=N)N)NC(=O)[C@H](CC(C)C)NC1=O [W1.cys] (H-GCSRVLYGNRGSNRASRAELLRLEPEDPAHKPPSPHDCV-OH; disulfide 2-38; N-terminus and C-terminus assumed) | competed strongly | inhibited | – |
| CSCC[C@@H]1NC(=O)[C@H](C(C)C)NC(=O)[C@H](CCC(N)=O)NC(=O)[C@H](C(C)C)NC(=O)[C@@H](NC(=O)CN)CSSC[C@@H](C(=O)N[C@H](C(=O)O)C(C)C)NC(=O)[C@H](CC(=O)O)NC(=O)[C@H]([C@@H](C)O)NC(=O)[C@H](CCCNC(=N)N)NC(=O)[C@H]([C@@H](C)O)NC(=O)[C@H](C)NC(=O)[C@H](CCCNC(=N)N)NC(=O)[C@H](CCCNC(=N)N)NC(=O)[C@H](Cc2ccc(O)cc2)NC(=O)CNC(=O)[C@H](CCC(N)=O)NC(=O)[C@H](CCCNC(=N)N)NC(=O)[C@H](C)NC(=O)[C@H](C)NC(=O)[C@H]([C@@H](C)O)NC(=O)[C@H](Cc2ccccc2)NC(=O)[C@H](CC(N)=O)NC(=O)[C@H](C)NC(=O)CNC(=O)[C@H](CC(=O)O)NC(=O)[C@H](CCC(N)=O)NC(=O)[C@H]([C@@H](C)O)NC(=O)[C@H](C)NC1=O [W2b.cys] (H-GCVQVMATQDGANFTAARQGYRRATRTDCV-OH; disulfide 2-29; N-terminus and C-terminus assumed) | competed strongly | inhibited | – |
| CSCC[C@@H]1NC(=O)[C@H](CCC(=O)O)NC(=O)[C@H](CO)NC(=O)[C@@H](NC(=O)[C@@H](N)CO)CSSC[C@@H](C(=O)N[C@H](C(=O)O)C(C)C)NC(=O)[C@H](CC(=O)O)NC(=O)[C@H](CCCNC(=N)N)NC(=O)[C@H](CCC(=O)O)NC(=O)[C@H]([C@@H](C)O)NC(=O)[C@@H]2CCCN2C(=O)[C@H](C(C)C)NC(=O)[C@H](CCCCN)NC(=O)[C@H](Cc2ccccc2)NC(=O)[C@H](Cc2ccc(O)cc2)NC(=O)[C@H]([C@@H](C)O)NC(=O)[C@H](Cc2ccc(O)cc2)NC(=O)[C@H](CCCNC(=N)N)NC(=O)[C@@H]2CCCN2C(=O)[C@H](CCCNC(=N)N)NC(=O)[C@H](CC(C)C)NC(=O)[C@H]([C@@H](C)O)NC(=O)[C@H](CCC(=O)O)NC(=O)[C@H](C(C)C)NC(=O)[C@H](Cc2c[nH]c3ccccc23)NC(=O)CNC(=O)[C@H](CCCNC(=N)N)NC(=O)[C@H](CO)NC(=O)[C@H](CCC(=O)O)NC(=O)[C@H](CCCNC(=N)N)NC(=O)[C@H](Cc2c[nH]cn2)NC(=O)[C@H](CCCCN)NC(=O)[C@H](CCC(=O)O)NC(=O)[C@H](C(C)C)NC(=O)[C@H](C(C)C)NC1=O [W3a.cys] (H-SCSEMVVEKHRESRGWVETLRPRYTYFKVPTERDCV-OH; disulfide 2-35; N-terminus and C-terminus assumed) | could not be outcompeted | – | – |
| CC[C@H](C)[C@@H]1NC(=O)[C@H](CCCCN)NC(=O)[C@H](CC(C)C)NC(=O)[C@H](Cc2ccccc2)NC(=O)[C@H]([C@@H](C)O)NC(=O)[C@@H]2CCCN2C(=O)[C@H](CCCNC(=N)N)NC(=O)[C@H](CCCCN)NC(=O)[C@H](CC(N)=O)NC(=O)[C@H](CCCNC(=N)N)NC(=O)[C@H](CO)NC(=O)[C@H](C)NC(=O)[C@H](CCCNC(=N)N)NC(=O)[C@H](C(C)C)NC(=O)[C@@H]2CCCN2C(=O)[C@H](CCC(=O)O)NC(=O)[C@H](C(C)C)NC(=O)[C@H](Cc2c[nH]cn2)NC(=O)[C@H](C(C)C)NC(=O)[C@@H](NC(=O)[C@@H](N)CCC(=O)O)CSSC[C@@H](C(=O)N[C@H](C(=O)O)C(C)C)NC(=O)[C@H](CC(=O)O)NC(=O)[C@H]([C@@H](C)O)NC(=O)[C@H](CC(=O)O)NC(=O)[C@H](CCSC)NC(=O)[C@@H]2CCCN2C(=O)[C@H](CCCCN)NC(=O)[C@H](CCCNC(=N)N)NC(=O)[C@H](Cc2ccc(O)cc2)NC(=O)[C@H](CO)NC(=O)[C@H](CC(C)C)NC(=O)[C@@H]2CCCN2C(=O)[C@H](CCCCN)NC(=O)[C@H](CCCCN)NC1=O [W7a.cys] (H-ECVHVEPVRASRNKRPTFLKIKKPLSYRKPMDTDCV-OH; disulfide 2-35; N-terminus and C-terminus assumed) | partially | inhibited | binding to Reck (Reck): bound Reck |
| YW210: Fab that binds predominantly to the LRP6 E1 domain [reference compound] | – | inhibited Wnt1-induced signaling | – |
| YW210.09 Fab (Fab, V domains shown) VH: EVQLVESGGGLVQPGGSLRLSCAASGFTFTNSYIHWVRQAPGKGLEWVGWITPYGGYTNYADSVKGRFTISADTSKNTAYLQMNSLRAEDTAVYYCARGSGHVNAVKNYGYVMDYWGQGTLVTVSS VL: DIQMTQSPSSLSASVGDRVTITCRASQDVSTAVAWYQQKPGKAPKLLIYSASFLYSGVPSRFSGSGSGTDFTLTISSLQPEDFATYYCQQSYTTPPTFGQGTKVEIK | – | – | binding result [2]: binds |
| Wnt3a: human Wnt3a, canonical, overexpressed (protein, UniProt P56704 19-352, looked up) Protein Wnt-3a: SYPIWWSLAVGPQYSSLGSQPILCASIPGLVPKQLRFCRNYVEIMPSVAEGIKIGIQECQHQFRGRRWNCTTVHDSLAIFGPVLDKATRESAFVHAIASAGVAFAVTRSCAEGTAAICGCSSRHQGSPGKGWKWGGCSEDIEFGGMVSREFADARENRPDARSAMNRHNNEAGRQAIASHMHLKCKCHGLSGSCEVKTCWWSQPDFRAIGDFLKDKYDSASEMVVEKHRESRGWVETLRPRYTYFKVPTERDLVYYEASPNFCEPNPETGSFGTRDRTCNVSSHGIDGCDLLCCGRGHNARAERRREKCRCVFHWCCYVSCQECTRVYDVHTCK | – | – | β-catenin signaling induced by overexpression (TOPbrite) [3]: induced β-catenin signaling; LRP6 phosphorylation [4]: induced; accumulation of active (nonphosphorylated) β-catenin [4]: induced |
| Wnt1: human Wnt1, canonical, overexpressed (protein, UniProt P04628 28-370, looked up) Proto-oncogene Wnt-1: ANSSGRWWGIVNVASSTNLLTDSKSLQLVLEPSLQLLSRKQRRLIRQNPGILHSVSGGLQSAVRECKWQFRNRRWNCPTAPGPHLFGKIVNRGCRETAFIFAITSAGVTHSVARSCSEGSIESCTCDYRRRGPGGPDWHWGGCSDNIDFGRLFGREFVDSGEKGRDLRFLMNLHNNEAGRTTVFSEMRQECKCHGMSGSCTVRTCWMRLPTLRAVGDVLRDRFDGASRVLYGNRGSNRASRAELLRLEPEDPAHKPPSPHDLVYFEKSPNFCTYSGRLGTAGTAGRACNSSSPALDGCELLCCGRGHRTRTQRVTERCNCTFHWCCHVSCRNCTHTRVLHECL | – | – | β-catenin signaling induced by overexpression (TOPbrite) [3]: induced β-catenin signaling; LRP6 phosphorylation [4]: induced; accumulation of active (nonphosphorylated) β-catenin [4]: induced |
